Laboratory results published in ChEMBL document CHEMBL2010650, “Synthetic N-alkylated iminosugars as new potential immunosuppressive agents” (ACS Med Chem Lett, 2011).
Calls of active or inactive are those of the source. The calls are words filed in the database; no cut-off is given here.

What was measured:
[1] = Immunosuppressive activity in BALB/c mouse splenocytes assessed as inhibition of concanavalin-A-induced cell proliferation at 30 uM after 48 hrs by MTT assay; type: functional; conditions: Splenocyte
Method in brief: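 Mouse splenocytes stimulated with Con A at 2.5 μg/mL, incubated with compound at 37 °C, 5% CO₂ for 48 h. Proliferation read by MTT assay. Con A-treated cells serve as control, CsA (1 μM) as positive control. Inhibition is expressed relative to control, as means ± SEM.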

[2] = tested on: Splenocyte; experiment: Immunosuppressive activity in BALB/c mouse splenocytes assessed as reduction in concanavalin-A-induced IL4 production at 30 uM after 48 hrs by ELISA; type: functional; set-up: scale not given: the % may be the effect or the level left
Method in brief: (§1)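 Splenocytes induced with 2.5 μg/mL Con A, co-incubated with compound 48 h at 37 °C, 5% CO₂. Culture supernatant assayed for IFN-γ or IL-4 by mouse ELISA kit. Reduction is relative to Con A-only control, with CsA 1 μM as positive control.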

[3] = tested on: Splenocyte; experiment: Immunosuppressive activity in BALB/c mouse splenocytes assessed as reduction in concanavalin-A-induced IFN-gamma production at 30 uM after 48 hrs by ELISA; type: functional; set-up: scale not given: the % may be the effect or the level left; method in brief: as §1
[4] = tested on: Th1; experiment: Immunosuppressive activity in Th1 cells assessed as reduction of IFNgamma production; type: functional, cell-based
[5] = tested on: Th2; experiment: Immunosuppressive activity in Th2 cells assessed as reduction of IL-4 production; type: functional, cell-based
[6] = Toxicity in subcutaneously dosed C57BL/6 mouse transplanted with trunk skin of BALB/c mouse; type: organism-based; conditions: in vivo, sc
[7] = species: Mus musculus; experiment: Toxicity in C57BL/6 mouse transplanted with trunk skin of BALB/c mouse assessed as mortality; type: organism-based; conditions: in vivo
[8] = tested on: Mus musculus; experiment: Immunosuppressive activity in C57BL/6 mouse transplanted with trunk skin of BALB/c mouse assessed as increase of allograft mean survival time at 50 umol/kg, sc (reference value: 11.25 +/- 1.83 days); type: functional
[9] = tested on: Splenocyte; experiment: Immunosuppressive activity in BALB/c mouse splenocytes assessed as reduction in concanavalin-A-induced IFN-gamma production at 1 uM after 48 hrs by ELISA; type: functional; set-up: scale not given: the % may be the effect or the level left; method in brief: as §1
[10] = tested on: Splenocyte; experiment: Immunosuppressive activity in BALB/c mouse splenocytes assessed as reduction in concanavalin-A-induced IL4 production at 1 uM after 48 hrs by ELISA; type: functional; set-up: scale not given: the % may be the effect or the level left; method in brief: as §1

| SMILES | inhibition at 30 µM [1] | Activity [2] | Activity [3] | Activity [4] | Activity [5] | LD50 [6] | Activity [7] | MST [8] | Activity [9] | Activity [10] |
| --- | --- | --- | --- | --- | --- | --- | --- | --- | --- | --- |
| CCCCCCCCCCN1C[C@@H](O)[C@@H](O)[C@H](O)C1=O | < 40% |  |  |  |  |  |  |  |  |  |
| CCCCCCCCN1C[C@@H](O)[C@H](O)[C@@H](O)C1 | 27.1% | 8.7% | 40.3% | Active |  |  |  |  |  |  |
| CCCCCCCCCCN1C[C@H](O)[C@@H](O)[C@@H](O)C1=O | < 40% |  |  |  |  |  |  |  |  |  |
| CCCCCCCCCCN1C[C@@H](O)[C@@H](O)C1 | 61% | 88.6% | 94.7% | Active | Active | 392 mg/kg | Non-toxic | 15.6 days |  |  |
| C/C=C/C[C@@H](C)[C@@H](O)[C@H]1C(=O)N[C@@H](CC)C(=O)N(C)CC(=O)N(C)[C@@H](CC(C)C)C(=O)N[C@@H](C(C)C)C(=O)N(C)[C@@H](CC(C)C)C(=O)N[C@@H](C)C(=O)N[C@H](C)C(=O)N(C)[C@@H](CC(C)C)C(=O)N(C)[C@@H](CC(C)C)C(=O)N(C)[C@@H](C(C)C)C(=O)N1C [CYCLOSPORINE] |  |  |  |  |  |  |  |  | 97.1% | 96.8% |
| CCCCCCCCCCN1C[C@@H](O)[C@H](O)[C@@H](O)C1 | 45.9% | 60.9% | 89.1% | Active | Active |  | Non-toxic | 14.71 days |  |  |
| CCCCCCCCCCN1C[C@H](O)[C@@H](O)[C@H](O)C1=O | < 40% |  |  |  |  |  |  |  |  |  |
| CCCCCCCCCCN1C[C@H](O)[C@H](O)C1=O | < 40% |  |  |  |  |  |  |  |  |  |
| CCCCCCCCCCN1C[C@H](O)C(O)[C@@H](O)C1 | 57.2% | 95.7% | 78.1% | Active | Active |  | Non-toxic | 14.14 days |  |  |
| CCCCCCCCCCN1C[C@@H](O)C(O)[C@H](O)C1 | 59% | 85.6% | 75% | Active | Active |  | Non-toxic | 15.2 days |  |  |
